Consider six compounds from paper PMC3831274 (Bioorganic & medicinal chemistry, 2013).

The target of one test is Human Mcl-1 (Homo sapiens, UniProt Q07820). The experiment in a line: fluorescence polarization. The class given is binding. The settings on record: for Mcl-1 potency relative to initial hit 1 (in words): SAR of phenyl region. In general terms: In fluorescence polarisation assays a small probe gives low polarisation when free and higher when bound to something large.
The target of another test is Bcl-xL (Homo sapiens, UniProt Q07817). The experiment in a line: fluorescence polarization. The class given is binding.
Chain of Bcl-xL (Q07817 1-209 limits assumed): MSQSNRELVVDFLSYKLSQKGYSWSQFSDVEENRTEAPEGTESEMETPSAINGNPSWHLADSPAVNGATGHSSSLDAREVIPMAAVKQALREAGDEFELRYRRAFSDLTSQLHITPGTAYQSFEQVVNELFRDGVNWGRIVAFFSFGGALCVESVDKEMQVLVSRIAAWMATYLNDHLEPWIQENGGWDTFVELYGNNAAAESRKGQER
Test [1] concerns several cell lines derived from various human malignancies. The experiment in a line: antiproliferative activity across several cell lines. The class given is cell-based. The procedure, abridged:
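Cells at 2.5 × 10⁵ cells/mL in 384-well plates; suspension lines in RPMI-1640/10% FBS (mouse lines plus β-mercaptoethanol), adherent lines in DMEM/10% FBS. Seven 2-fold dilutions from 5 µM or 20 µM top; DMSO top 0.2%. 37°C, 48 h; PrestoBlue read-out. Media background subtracted; viability normalized to cells-only wells (100%). Two independent triplicate runs (n=6) or three replicate experiments, by cell set.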

Test [2] deals with Mcl1-1780. In words: nuclear apoptosis determination. The class given is cell-based, mouse. As to conditions: Mcl1-1780, 24 hours.
In test [3] the test system is Bcl2-1863. The experiment in a line: nuclear apoptosis determination. The class given is cell-based, mouse. The settings on record: Bcl2-1863, 24 hours.
Another test deals with CYP450 3A4 (Homo sapiens, UniProt P08684). The experiment in a line: CYP450 inhibition 3A4. The class given is in vitro ADME.
Chain of CYP450 3A4 (P08684 whole entry): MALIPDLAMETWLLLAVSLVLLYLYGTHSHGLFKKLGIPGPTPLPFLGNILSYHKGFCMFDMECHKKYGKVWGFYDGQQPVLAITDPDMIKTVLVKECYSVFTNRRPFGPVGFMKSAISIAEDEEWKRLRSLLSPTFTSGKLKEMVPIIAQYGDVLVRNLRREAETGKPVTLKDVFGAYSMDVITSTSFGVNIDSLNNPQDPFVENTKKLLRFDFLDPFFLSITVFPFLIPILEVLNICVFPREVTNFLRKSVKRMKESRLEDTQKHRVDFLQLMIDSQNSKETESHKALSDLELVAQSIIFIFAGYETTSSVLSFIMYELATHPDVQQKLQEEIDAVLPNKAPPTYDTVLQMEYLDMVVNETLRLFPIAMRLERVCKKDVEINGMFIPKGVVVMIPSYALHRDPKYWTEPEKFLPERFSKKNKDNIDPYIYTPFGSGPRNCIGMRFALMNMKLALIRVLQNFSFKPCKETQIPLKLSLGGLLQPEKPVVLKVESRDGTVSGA
Test [4] has as its system Bcl2-1863. In words: Annexin V apoptosis assay. The class given is cell-based, mouse. The settings on record: Bcl2-1863, 16 hours, 0.15 µM-40 µM.
The subject of a further test is SUDHL-6. The experiment in a line: cytochrome c release determination. The class given is cell-based, human. The settings on record: SUDHL-6, 2 hours, 20µM EU-5346 or 100µM Puma.
Test [5] deals with Mcl1-1780. In words: cytochrome c release determination. The class given is cell-based, mouse. The settings on record: Mcl1-1780 compared with Bcl2-1863, 2 hours.
The subject of the next test is SUDHL-10. The experiment in a line: cytochrome c release determination. The class given is cell-based, human. As to conditions: SUDHL-10, 2 hours, 20µM EU-5346 or 100µM Puma.
A further test deals with CYP450 2D6 (Homo sapiens, UniProt P10635). In words: CYP450 inhibition 2D6. The class given is in vitro ADME.
Chain of CYP450 2D6 (P10635 whole entry): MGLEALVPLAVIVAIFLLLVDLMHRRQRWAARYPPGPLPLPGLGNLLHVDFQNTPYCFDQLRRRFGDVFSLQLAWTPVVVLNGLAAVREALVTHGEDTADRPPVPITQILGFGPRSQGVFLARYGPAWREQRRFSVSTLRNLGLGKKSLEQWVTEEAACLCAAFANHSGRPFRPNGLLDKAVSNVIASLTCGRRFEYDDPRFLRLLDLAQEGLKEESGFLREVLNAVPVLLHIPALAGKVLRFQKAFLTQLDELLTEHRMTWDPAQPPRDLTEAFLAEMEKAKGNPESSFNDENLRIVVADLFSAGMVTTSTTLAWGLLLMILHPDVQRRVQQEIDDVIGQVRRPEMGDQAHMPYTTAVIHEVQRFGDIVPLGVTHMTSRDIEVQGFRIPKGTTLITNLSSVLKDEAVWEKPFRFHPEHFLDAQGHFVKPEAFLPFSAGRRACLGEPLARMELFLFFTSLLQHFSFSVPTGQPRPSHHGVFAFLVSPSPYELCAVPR
The subject of test [6] is Mcl1-1780. In words: Annexin V apoptosis assay. The settings on record: Mcl1-1780, 16 hours, 0.15 µM-40 µM. The class given is cell-based, mouse.
In a further test the target is CYP450 2C9 (Homo sapiens, UniProt P11712). In words: CYP450 inhibition 2C9. The class given is in vitro ADME.
Chain of CYP450 2C9 (P11712 whole entry): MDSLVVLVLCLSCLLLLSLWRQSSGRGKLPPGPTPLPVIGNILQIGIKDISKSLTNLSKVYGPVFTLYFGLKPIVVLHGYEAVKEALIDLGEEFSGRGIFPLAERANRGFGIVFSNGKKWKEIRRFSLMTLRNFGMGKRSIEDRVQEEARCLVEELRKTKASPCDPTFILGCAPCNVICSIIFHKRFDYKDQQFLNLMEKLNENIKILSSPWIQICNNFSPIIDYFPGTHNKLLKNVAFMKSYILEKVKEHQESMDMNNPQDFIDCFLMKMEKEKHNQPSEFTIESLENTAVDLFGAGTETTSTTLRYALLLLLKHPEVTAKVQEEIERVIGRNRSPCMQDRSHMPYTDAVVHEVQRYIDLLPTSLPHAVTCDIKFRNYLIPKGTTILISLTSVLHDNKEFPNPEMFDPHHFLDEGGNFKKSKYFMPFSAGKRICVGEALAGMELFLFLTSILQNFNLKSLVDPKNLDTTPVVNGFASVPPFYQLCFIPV
The next test has as its system SUDHL-8. In words: cytochrome c release determination. The class given is cell-based, human. The settings on record: SUDHL-8, 2 hours, 20µM EU-5346 or 100µM Puma.
The target in another test is T1, CYP450 1A2 (Homo sapiens, UniProt P05177).
T1 sequence (P05177 1-516): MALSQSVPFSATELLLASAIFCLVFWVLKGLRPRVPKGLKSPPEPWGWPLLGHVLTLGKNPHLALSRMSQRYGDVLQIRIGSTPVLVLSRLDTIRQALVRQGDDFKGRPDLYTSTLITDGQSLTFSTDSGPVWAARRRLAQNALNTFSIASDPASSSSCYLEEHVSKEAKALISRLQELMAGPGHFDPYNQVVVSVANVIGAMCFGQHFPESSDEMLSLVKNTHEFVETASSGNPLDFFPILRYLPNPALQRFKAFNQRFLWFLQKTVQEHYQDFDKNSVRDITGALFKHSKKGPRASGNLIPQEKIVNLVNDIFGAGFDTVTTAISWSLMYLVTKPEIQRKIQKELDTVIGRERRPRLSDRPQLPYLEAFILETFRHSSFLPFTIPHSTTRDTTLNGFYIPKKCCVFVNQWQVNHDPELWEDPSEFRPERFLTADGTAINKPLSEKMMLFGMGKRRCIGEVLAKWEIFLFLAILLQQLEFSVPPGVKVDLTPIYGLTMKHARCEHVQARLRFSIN
The experiment in a line: CYP450 inhibition 1A2.

Chain of Human Mcl-1 (Q07820 1-327 limits assumed): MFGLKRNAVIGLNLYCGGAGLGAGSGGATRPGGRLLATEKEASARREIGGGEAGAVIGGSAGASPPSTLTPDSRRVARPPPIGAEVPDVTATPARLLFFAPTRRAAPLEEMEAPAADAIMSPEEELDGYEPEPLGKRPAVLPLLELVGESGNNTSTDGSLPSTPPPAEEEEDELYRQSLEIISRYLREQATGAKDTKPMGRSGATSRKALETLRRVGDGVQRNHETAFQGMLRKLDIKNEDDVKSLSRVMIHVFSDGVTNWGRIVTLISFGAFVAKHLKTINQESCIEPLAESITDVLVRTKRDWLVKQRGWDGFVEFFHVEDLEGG

In the case of `COc1ccc(C(Nc2ccccn2)c2cc(Cl)c3cccnc3c2O)cc1` (stereo not shown) [Compound 6], the “Mcl-1 potency relative to initial hit 1 (in words)” value on Human Mcl-1 is “enhanced potency”.
As to `O=C(O)COc1ccccc1C(Nc1ccccn1)c1cc(Cl)c2cccnc2c1O` (stereo not shown) [Compound 1], the “selectivity over Bcl-xL” value at Human Mcl-1 (Mcl-1 versus Bcl-xL, FP assays) is recorded as “greater than 40 fold”. The “inhibition of Bcl-xL” value against Bcl-xL (at 100 µM) was “no appreciable inhibition”. For the same compound, in test [1] (cell lines not specified), the “antiproliferative activity (in words)” value is “only modest antiproliferative activity”.
As to `Oc1c(C(Nc2ccccn2)c2ccco2)cc(Cl)c2cccnc12` (stereo not shown) [Compound 7], at Human Mcl-1, the “Mcl-1 potency relative to initial hit 1 (in words)” value is listed as “enhanced potency”.
The same measure, in the same setting: the result for `Cc1ccnc(NC(c2ccc(F)cc2)c2cc(Cl)c3cccnc3c2O)c1` (stereo not shown) [Compound 8] reads “five-fold more potent”.
On to `CC1(C)CCC(c2ccc(Cl)cc2)=C(CN2CCN(c3ccc(C(=O)NS(=O)(=O)c4ccc(N[C@H](CCN5CCOCC5)CSc5ccccc5)c(S(=O)(=O)C(F)(F)F)c4)cc3)CC2)C1` [Navitoclax, reference compound], for which the “induction of nuclear apoptosis / reduced viability (DAPI)” value in the test with Mcl1-1780 [2] is listed as “only minimal effectiveness”; in the test on Bcl2-1863 [3], “distinct preference in inducing apoptosis”.
In the case of `CCN1CCN(C(c2ccc(C(F)(F)F)cc2)c2cc(Cl)c3cccnc3c2O)CC1` (stereo not shown) [Compound 9], in the test with Mcl1-1780 [2], the “induction of nuclear apoptosis / reduced viability (DAPI)” value was “reduces viability with a marked preference”. The IC50 (in general, the concentration needed to halve the response being measured) was greater than 10 µM against CYP450 3A4; 40 µM at Bcl-xL (read-out: Bcl-xL IC50, FP assay, GST-Bcl-xL, FITC-Bim); greater than 10 µM against CYP450 2D6; greater than 10 µM at CYP450 2C9; greater than 10 µM against CYP450 1A2. Moreover, the “percent of Annexin V positive cells” value in the test on Bcl2-1863 [4] is reported as “displayed dose-dependency”; with Mcl1-1780 [6], “greater in Mcl1-1780 than in Bcl2-1863”. In addition, the cytochrome c release entry in the test on SUDHL-6 is given as “greatest extent of cytochrome c release”; in the test with Mcl1-1780 [5], “significantly greater”; in the test with SUDHL-10 it was “significantly reduced”; in the test with SUDHL-8, “significantly reduced”. Further, in [1] (Homo sapiens, read-out: EC50 values, range over cell lines), the EC50 (in general, the concentration giving half of the maximal effect) lay within 0.3 to 15 µM. Moreover, the “efficacy in cellular proliferation assays (in words)” value in test [1] (Mcl1-1780, Bcl2-1863, SUDHL-6, NCIH929) was “low micromolar efficacy”.
